Assay results reported in PubChem BioAssay AID488973 (NMMLSC, 2010).
Activity calls are given as the source filed them.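 How the source made its calls: active means toxic dose over ten times the dose restoring drug killing, with toxic dose under 15 µM; inactive means the rest.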

Tested on: Jurkat/DNR viability with daunorubicin, trypan blue, 7 d
Test: chemoreversal in ABCB1 cells, dose response, ABC transporter inhibitor project, paired ABCG2 counter-screen, SAR hit validation (AID 488973)
Conditions: for CC50: measured here: toxicity without chemotherapeutic (TD50)
Outline: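 Assay system: ABCB1-expressing drug-resistant Jurkat/DNR cells. Input: 100,000 cells per mL. Reagent: daunorubicin as selective agent at a fixed amount. Doses: 0.1–100 µM compound series. Timing: 7 d compound exposure. Technique: cell counting after trypan blue staining. Read-out: CR50 compared with TD50.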

COc1cccc(-c2cc3nc(C)c(C)c(N4CCN(Cc5ccco5)CC4)n3n2)c1
EC50: 20 nM
CC50: > 100 µM

Cc1nc2cc(-c3cccc(Cl)c3)nn2c(N2CCN(C(=O)c3ccsc3)CC2)c1C
EC50: 1130 nM (inactive)
CC50: 10.1 µM

COc1cccc(C(=O)N2CCN(c3cc(-c4ccccc4)nc4cc(-c5cccc(Cl)c5)nn34)CC2)c1
EC50: 350 nM
CC50: > 100 µM

Cc1nc2cc(-c3ccc(F)cc3)nn2c(N2CCN(C(=O)c3ccco3)CC2)c1C
EC50: 1820 nM (inactive)
CC50: 5.33 µM

Cc1cc(N2CCN(C(=O)c3ccco3)CC2)n2nc(-c3ccc(F)cc3)cc2n1
EC50: 5330 nM (inactive)
CC50: 4.2 µM

O=C(c1ccncc1)N1CCN(c2cc(-c3ccccc3)nc3cc(-c4cccc(Cl)c4)nn23)CC1
EC50: 250 nM (inactive)
CC50: 10.9 µM

O=C(Cc1ccccc1)N1CCN(c2cc(-c3ccccc3)nc3cc(-c4cccc(Cl)c4)nn23)CC1
EC50: 510 nM
CC50: 17.8 µM

COc1cccc(-c2cc3nc(-c4ccco4)cc(N4CCN(C(=O)c5ccoc5)CC4)n3n2)c1
EC50: 470 nM (inactive)
CC50: 5.52 µM

Cc1nc2cc(-c3cccc(Cl)c3)nn2c(N2CCN(C(=O)c3ccco3)CC2)c1C
EC50: 1580 nM
CC50: > 100 µM

COc1ccc(-c2cc3nc(-c4ccccc4)cc(N4CCN(C(=O)c5ccsc5)CC4)n3n2)cc1
EC50: 140 nM (inactive)
CC50: 4.9 µM

COc1cccc(-c2cc3nc(C)c(C)c(N4CCN(C(=O)c5ccoc5)CC4)n3n2)c1
EC50: 820 nM
CC50: > 100 µM

O=C(c1ccco1)N1CCN(c2cc(-c3ccccc3)nc3cc(-c4cccc(Cl)c4)nn23)CC1
EC50: 700 nM (inactive)
CC50: 3.18 µM

O=C(c1ccco1)N1CCN(c2c3c(nc4cc(-c5cccc(F)c5)nn24)CCCC3)CC1
EC50: 2940 nM (inactive)
CC50: 5.32 µM

Cc1ccc(-c2cc3nc(-c4ccccc4)cc(N4CCN(C(=O)c5ccoc5)CC4)n3n2)cc1
EC50: 290 nM (inactive)
CC50: 5.77 µM

O=C(C1CCCO1)N1CCN(c2c3c(nc4cc(-c5cccc(F)c5)nn24)CCCC3)CC1 (centres undefined)
EC50: 3580 nM (inactive)
CC50: 12.3 µM

Cc1nc2cc(-c3ccc4c(c3)OCO4)nn2c(N2CCN(C(=O)c3ccoc3)CC2)c1C
EC50: 130 nM
CC50: > 100 µM

COc1ccc(-c2cc3nc(-c4ccccc4)cc(N4CCN(C(=O)c5ccoc5)CC4)n3n2)cc1
EC50: 230 nM (inactive)
CC50: 5.54 µM

COc1ccc(-c2[nH]nc3nc(N4CCN(C(=O)c5ccoc5)CC4)cc(C(F)(F)F)c23)cc1
EC50: 330 nM (inactive)
CC50: 0.455 µM

COc1ccc(-c2cc3nc(-c4ccccc4)cc(N4CCN(C(=O)c5ccccc5)CC4)n3n2)cc1
EC50: 190 nM
CC50: 16.9 µM

COc1ccccc1-c1cc2nc(-c3ccccc3)cc(N3CCN(C(=O)c4ccoc4)CC3)n2n1
EC50: 450 nM (inactive)
CC50: 4.37 µM

O=C(c1ccoc1)N1CCN(c2cc(-c3ccccc3)nc3cc(-c4ccncc4)nn23)CC1
EC50: 1520 nM (inactive)
CC50: 9.52 µM

O=C(c1ccco1)N1CCN(c2cc(-c3ccccc3)nc3cc(-c4cccc(F)c4)nn23)CC1
EC50: 580 nM (inactive)
CC50: 2.16 µM

COc1ccc(-c2cc3nc(C)c(C)c(N4CCN(C(=O)c5ccco5)CC4)n3n2)cc1
EC50: 530 nM
CC50: > 100 µM

COc1ccc(-c2cc3nc(C)c(C)c(N4CCN(C(C)=O)CC4)n3n2)cc1
EC50: 6000 nM
CC50: 105 µM

O=C(c1ccoc1)N1CCN(c2cc(-c3cccnc3)nc3cc(-c4cccc(Cl)c4)nn23)CC1
EC50: 200 nM (inactive)
CC50: 5.33 µM

O=C(c1ccco1)N1CCN(c2cc(Cc3ccccc3)nc3cc(-c4cccc(Cl)c4)nn23)CC1
EC50: 1410 nM (inactive)
CC50: 8.47 µM

O=C(c1ccoc1)N1CCN(c2cc(-c3ccco3)nc3cc(-c4cccc(Cl)c4)nn23)CC1
EC50: 530 nM (inactive)
CC50: 8.53 µM

Cc1nc2ncnn2c(N2CCN(C(=O)c3ccco3)CC2)c1Cc1ccccc1
EC50: 12300 nM (inactive)
CC50: > 100 µM

O=C(c1cccnc1)N1CCN(c2cc(-c3ccccc3)nc3cc(-c4cccc(Cl)c4)nn23)CC1
EC50: 170 nM (inactive)
CC50: 4.72 µM

COc1cc(OC)cc(-c2cc3nc(C)c(C)c(N4CCN(C(=O)c5ccoc5)CC4)n3n2)c1
EC50: 100 nM (inactive)
CC50: 9.52 µM

Cc1cc(N2CCN(C(=O)c3ccco3)CC2)n2nc(C)c(-c3ccccc3)c2n1
EC50: 3580 nM (inactive)
CC50: 3.31 µM

COc1cccc(-c2cc(N3CCN(C(=O)c4ccoc4)CC3)n3nc(-c4cccc(OC)c4)cc3n2)c1
EC50: 30 nM (inactive)
CC50: 7.93 µM

Cc1nc2cc(-c3cccc(Cl)c3)nn2c(N2CCN(C(=O)c3ccoc3)CC2)c1C
EC50: 510 nM (inactive)
CC50: 5.33 µM

CC(=O)N1CCN(c2c(C)c(C)nc3cc(-c4cccc(F)c4)nn23)CC1
EC50: 19800 nM (inactive)
CC50: > 100 µM

Cc1cc(N2CCN(C(=O)c3ccco3)CC2)n2nc(-c3ccccc3)nc2n1
EC50: 4920 nM (inactive)
CC50: 11.8 µM

O=C(c1ccoc1)N1CCN(c2cc(-c3ccncc3)nc3cc(-c4cccc(Cl)c4)nn23)CC1
EC50: 600 nM (inactive)
CC50: 13.5 µM

O=C(c1ccoc1)N1CCN(c2cc(-c3ccco3)nc3cc(-c4ccccc4)nn23)CC1
EC50: 550 nM (inactive)
CC50: 5.52 µM
